In ChEMBL document CHEMBL4138091, “Quinazoline based α1-adrenoreceptor antagonists with potent antiproliferative activity in human prostate cancer cell lines” (Eur J Med Chem, 2017):
pIC50, pKi: −log10 of the molar value. Calls of active or inactive are those of the source. No cut-off for these calls is given here.

Legend:
LNCaP [1] = test: Antiproliferative activity against human LNCAP cells at 0.1 to 50 uM after 120 hrs by MTT assay; type: functional, cell-based
Outline: (§1)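 DU-145, PC-3 and LNCaP cells grown in RPMI with 10% fetal calf serum, 37 °C, 5% CO₂; seeded at 5 × 10³ cells/well, exposed to 0.1–50 µM for 120 h. After PBS wash, MTT (5 mg/mL) in PBS 4 h, formazan dissolved in isopropanol, read at 570 nm. Viability as % of untreated; IC50 from at least three independent dose-response curves.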

PC-3 [2] = test: Antiproliferative activity against human PC3 cells at 0.1 to 50 uM after 120 hrs by MTT assay; type: functional, cell-based; outline: as §1
[3] = target: T1, Alpha-1D adrenergic receptor (Homo sapiens, UniProt P25100); test: Displacement of [3H]prazosin from human alpha1D adrenoceptor expressed in CHO cell membranes after 30 mins
T1 sequence (P25100 whole entry): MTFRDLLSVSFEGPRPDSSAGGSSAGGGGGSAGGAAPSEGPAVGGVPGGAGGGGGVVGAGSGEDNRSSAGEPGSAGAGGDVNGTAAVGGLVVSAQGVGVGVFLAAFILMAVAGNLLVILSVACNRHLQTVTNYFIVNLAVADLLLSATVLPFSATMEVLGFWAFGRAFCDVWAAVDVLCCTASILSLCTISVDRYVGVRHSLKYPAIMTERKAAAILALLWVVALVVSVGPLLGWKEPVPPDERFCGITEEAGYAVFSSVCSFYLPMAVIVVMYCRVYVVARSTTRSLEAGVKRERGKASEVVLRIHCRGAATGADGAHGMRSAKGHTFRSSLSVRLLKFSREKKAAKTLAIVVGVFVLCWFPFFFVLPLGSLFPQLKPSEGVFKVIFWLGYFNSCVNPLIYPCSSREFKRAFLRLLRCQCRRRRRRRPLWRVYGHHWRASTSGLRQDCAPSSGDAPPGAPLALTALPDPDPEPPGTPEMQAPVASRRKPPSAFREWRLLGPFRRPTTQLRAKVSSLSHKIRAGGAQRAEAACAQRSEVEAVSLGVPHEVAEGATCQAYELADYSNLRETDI

[4] = target: T2, Alpha-1B adrenergic receptor (Homo sapiens, UniProt P35368); test: Displacement of [3H]prazosin from human alpha1B adrenoceptor expressed in CHO cell membranes after 30 mins
T2 sequence (P35368 whole entry): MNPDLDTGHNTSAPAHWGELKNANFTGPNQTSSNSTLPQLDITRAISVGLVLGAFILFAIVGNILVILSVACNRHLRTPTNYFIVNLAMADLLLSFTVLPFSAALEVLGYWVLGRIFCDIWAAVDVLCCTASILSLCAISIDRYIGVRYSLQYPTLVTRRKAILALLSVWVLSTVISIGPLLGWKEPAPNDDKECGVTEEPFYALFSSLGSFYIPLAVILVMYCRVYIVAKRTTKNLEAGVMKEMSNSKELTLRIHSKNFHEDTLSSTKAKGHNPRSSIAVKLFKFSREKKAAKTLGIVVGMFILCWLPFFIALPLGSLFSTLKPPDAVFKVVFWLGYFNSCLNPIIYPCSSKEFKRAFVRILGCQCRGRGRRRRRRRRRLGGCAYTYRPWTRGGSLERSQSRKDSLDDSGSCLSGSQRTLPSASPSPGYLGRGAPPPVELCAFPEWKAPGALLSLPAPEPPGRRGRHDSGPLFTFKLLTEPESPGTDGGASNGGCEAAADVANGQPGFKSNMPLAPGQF

[5] = test system: Panel NCI-60 (60 carcinoma cell lines); test: Antiproliferative activity against human NCI60 cells at 10 uM after 48 hrs by SRB assay; type: functional, cell-based
Outline: (§2)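 NCI one-dose screen at 10 µM across 60 human tumour lines, 48 h exposure; growth given relative to no-drug control and to time-zero cell number, so 0–100 means inhibition and below 0 lethality; 100 means no inhibition.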

DU-145 [6] = test: Antiproliferative activity against human DU145 cells at 0.1 to 50 uM after 120 hrs by MTT assay; type: functional, cell-based; outline: as §1
[7] = target: T3, Alpha-1A adrenergic receptor (Homo sapiens, UniProt P35348); test: Displacement of [3H]prazosin from human alpha1A adrenoceptor expressed in CHO cell membranes after 30 mins
T3 sequence (P35348 whole entry): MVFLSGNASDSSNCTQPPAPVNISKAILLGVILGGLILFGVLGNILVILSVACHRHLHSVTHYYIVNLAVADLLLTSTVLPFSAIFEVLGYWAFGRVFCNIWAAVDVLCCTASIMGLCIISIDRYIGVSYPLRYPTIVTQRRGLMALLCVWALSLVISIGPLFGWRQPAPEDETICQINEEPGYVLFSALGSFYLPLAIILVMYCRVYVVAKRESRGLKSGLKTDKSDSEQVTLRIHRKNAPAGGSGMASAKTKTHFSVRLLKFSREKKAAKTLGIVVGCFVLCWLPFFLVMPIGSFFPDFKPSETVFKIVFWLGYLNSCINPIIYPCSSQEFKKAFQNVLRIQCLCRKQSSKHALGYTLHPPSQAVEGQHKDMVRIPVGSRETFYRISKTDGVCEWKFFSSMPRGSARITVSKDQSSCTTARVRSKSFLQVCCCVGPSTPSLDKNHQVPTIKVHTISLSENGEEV

Homo sapiens [8] = species on record: Homo sapiens; test: Selectivity ratio of Ki for human alpha1D adrenoceptor to Ki for human alpha1B adrenoceptor
LNCaP [9] = test: Induction of ROS generation in human LNCAP cells at 1 to 10 uM after 24 hrs by DCFH-DA dye-based spectrofluorometric analysis relative to control; type: functional
Outline: (§3)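 LNCaP cells seeded at 2 × 10⁴ cells/well, exposed to compounds (1–10 µM) for 24 h; then loaded with 5 µM DCFH-DA in PBS, 37 °C, 5% CO₂, 30 min, washed, fluorescence read (excitation 485 nm). Antioxidant lines involve t-BuOOH challenge. Output as fold increase of intracellular ROS over untreated; mean ± SD, three independent experiments.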

LNCaP [10] = test: Antiproliferative activity against human LNCAP cells after 120 hrs by MTT assay; type: functional, cell-based; outline: as §1
LNCaP [11] = test: Induction of apoptosis in human LNCAP cells assessed as increase in DNA fragmentation at 1 to 10 uM after 24 hrs by spectrophotometer relative to control; type: functional
Outline: (§4)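 LNCaP cells seeded at 1 × 10³ cells/well, treated 1–10 µM for 24 h at 37 °C, 5% CO₂; lysed 30 min, centrifuged, supernatant ELISA with biotin anti-histone and peroxidase anti-DNA antibodies on streptavidin plate, ABTS 20 min, read 405 nm. Fold increase = treated/untreated absorbance; mean ± SD, three independent experiments.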

PC-3 [12] = test: Antiproliferative activity against human PC3 cells after 120 hrs by MTT assay; type: functional, cell-based; conditions: PC-3, 120 h; outline: as §1
[13] = Selectivity index, ratio of cytotoxic concentration for HGF cells to IC50 for human LNCAP cells; type: toxicity; conditions: HGF cells and LNCAP cells, read-out: Selectivity Index
DU-145 [14] = test: Antiproliferative activity against human DU145 cells at 10 uM after 48 hrs by SRB assay relative to control; type: functional; outline: as §2
LNCaP [15] = test: Induction of apoptosis in human LNCAP cells assessed as increase in DNA fragmentation after 24 hrs by spectrophotometer; type: functional, cell-based; outline: as §4
[16] = Selectivity index, ratio of cytotoxic concentration for HGF cells to IC10 for human LNCAP cells; type: toxicity; conditions: HGF cells and LNCAP cells, read-out: Selectivity Index
LNCaP [17] = test: Antioxidant activity in human LNCAP cells assessed as inhibition of t-BuOOH-induced ROS level at 1 to 10 uM after 30 mins by DCFH-DA dye-based spectrofluorometric analysis relative to control; type: functional
LNCaP [18] = test: Antioxidant activity in human LNCAP cells assessed as inhibition of t-BuOOH-induced ROS level at 1 to 10 uM after 24 hrs by DCFH-DA dye-based spectrofluorometric analysis; type: functional, cell-based
LNCaP [19] = test: Prooxidant activity in human LNCAP cells assessed as increase in depletion of intercellular GSH level at 1 to 10 uM after 24 hrs by MCB dye-based spectrofluorometric analysis; type: functional, cell-based
Outline: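 LNCaP cells seeded at 2 × 10⁴ cells/well, treated 1–10 µM for 24 h at 37 °C, 5% CO₂; washed, 50 µM monochlorobimane in PBS 30 min at 37 °C, fluorescence read at excitation 360 nm, emission 465 nm; arbitrary fluorescence units; mean ± SD, three independent experiments.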

PC-3 [20] = test: Growth inhibition of human PC3 cells at 10 uM after 48 hrs by SRB assay relative to control; type: functional; conditions: PC-3, 48 h, read-out: GI; outline: as §2
LNCaP [21] = test: Antioxidant activity in human LNCAP cells assessed as inhibition of t-BuOOH-induced ROS level after 30 mins by DCFH-DA dye-based spectrofluorometric analysis; type: functional, cell-based
LNCaP [22] = test: Induction of necrosis in human LNCAP cells assessed as loss of plasma membrane integrity at 1 to 10 uM after 24 hrs by trypan blue staining-based Neubauer hemocytometric method; type: functional, cell-based
Outline: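 LNCaP cells seeded at 1 × 10⁶ cells/well, treated 1–10 µM for 24 h at 37 °C, 5% CO₂; scraped into PBS, mixed 1:1 with 0.5% trypan blue, counted on a Neubauer hemocytometer; percentage of stained cells from at least 3 separate counts.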

Homo sapiens [23] = species on record: Homo sapiens; test: Selectivity ratio of Ki for human alpha1A adrenoceptor to Ki for human alpha1B adrenoceptor
LNCaP [24] = test: Induction of ROS generation in human LNCAP cells after 24 hrs by DCFH-DA dye-based spectrofluorometric analysis; type: functional, cell-based; outline: as §3
DU-145 [25] = test: Antiproliferative activity against human DU145 cells after 120 hrs by MTT assay; type: functional, cell-based; conditions: DU-145, 120 h; outline: as §1
LNCaP [26] = test: Induction of apoptosis in human LNCAP cells assessed as increase in DNA fragmentation at 10 uM after 24 hrs by spectrophotometer relative to control; type: functional
Outline: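 LNCaP cells seeded at 1 × 10³ cells/well, exposed to compounds (1–10 µM range) for 24 h at 37 °C, 5% CO₂; lysed, supernatant run in Cell Death Detection ELISAplus (biotin anti-histone/peroxidase anti-DNA on streptavidin plate, ABTS substrate 20 min); absorbance 405 nm. DNA fragmentation given as fold increase, treated/untreated absorbance; mean SD of three independent experiments, t-test vs untreated.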

| Structure (SMILES) | Activity (LNCaP [1]) | Activity (PC-3 [2]) | pKi [3] | pKi [4] | Activity [5] | Activity (DU-145 [6]) | pKi [7] | other results |
| --- | --- | --- | --- | --- | --- | --- | --- | --- |
| COc1cc2nc(N3CCC[C@H](NC(=O)[C@H]4COc5ccccc5O4)C3)nc(N)c2cc1OC | inactive | inactive | 7.31 | 7.20 | inactive | inactive | 7.74 | – |
| COc1cc2nc(N3CCC[C@H](NC4=CC(=O)c5ccccc5C4=O)C3)nc(N)c2cc1OC | – | – | 8.67 | 9.28 | Active | – | 8.15 | Ratio Ki (Homo sapiens [8]): 4; Activity (LNCaP [9]): 56%; pIC50 (LNCaP [10]): 5.20; fold change (FC) (LNCaP [11]): 9.9; pIC50 (PC-3 [12]): 4.74; selectivity ratio [13]: 4.7; Activity (DU-145 [14]): 54%; Activity (LNCaP [15]): Dose-dependent effect; selectivity ratio [16]: 9.1; inhibition (INH) (LNCaP [17]): 34%; inhibition (LNCaP [18]): inactive; Activity (LNCaP [19]): Active; inhibition of growth at 10 µM (PC-3 [20]): 77%; inhibition (LNCaP [21]): Dose-dependent effect; Activity (LNCaP [22]): inactive; Ratio Ki (Homo sapiens [23]): 13; Activity (LNCaP [24]): Dose-dependent effect; pIC50 (DU-145 [25]): 4.73 |
| COc1cc2nc(N3CCC[C@H](NC(=O)c4ccco4)C3)nc(N)c2cc1OC | inactive | inactive | 9.48 | 9.55 | inactive | inactive | 9.20 | – |
| COc1cc2nc(N3CCN(C(=O)C4COc5ccccc5O4)CC3)nc(N)c2cc1OC (centres undefined) [DOXAZOSIN] | – | – | – | – | – | – | – | pIC50 (LNCaP [10]): 4.98; pIC50 (PC-3 [12]): 4.92; fold change (FC) (LNCaP [26]): 2.2; Activity (LNCaP [22]): inactive; pIC50 (DU-145 [25]): 4.51 |
| COc1cc2nc(N3CCC[C@@H](NC(=O)[C@@H]4COc5ccccc5O4)C3)nc(N)c2cc1OC | – | – | < 6.00 | 6.50 | – | – | < 6.00 | – |
| COc1cc2nc(N3CCC[C@H](N)C3)nc(N)c2cc1OC | inactive | inactive | 7.55 | 7.26 | inactive | inactive | 6.72 | Activity (LNCaP [11]): inactive; inhibition (LNCaP [17]): inactive; Activity (LNCaP [19]): inactive; Activity (LNCaP [22]): inactive |
| COc1cc2nc(N3CCC[C@H](NC(=O)[C@@H]4COc5ccccc5O4)C3)nc(N)c2cc1OC | inactive | inactive | 7.88 | 8.13 | inactive | inactive | 7.48 | – |
| COc1cc2nc(N3CCC[C@@H](NC4=CC(=O)c5ccccc5C4=O)C3)nc(N)c2cc1OC | – | – | 7.47 | 7.60 | Active | – | 6.92 | pIC50 (LNCaP [10]): 5.24; pIC50 (PC-3 [12]): 4.73; Activity (DU-145 [14]): 54%; inhibition of growth at 10 µM (PC-3 [20]): 45.5%; pIC50 (DU-145 [25]): 4.75 |
| COc1cc2nc(N3CCC[C@@H](N)C3)nc(N)c2cc1OC | – | – | 6.99 | 6.75 | – | – | < 6.00 | – |
| COc1cc2nc(N3CCC[C@@H](NC(=O)[C@H]4COc5ccccc5O4)C3)nc(N)c2cc1OC | – | – | 6.53 | 7.33 | – | – | < 6.00 | – |
| COc1cc2nc(N3CCC[C@@H](NC(=O)c4ccco4)C3)nc(N)c2cc1OC | inactive | inactive | 7.43 | 7.37 | inactive | inactive | 6.96 | – |
